Screening data deposited in PubChem BioAssay by Broad Institute.
RAD54 branch – inhibitors of human RAD54 branch migration; Q92698; RAD54 Holliday junction branch migration, FAM/BHQ fluorescence; inhibition, % at 10.4 µM; 360,000 tested, 0.14% active; AID 602329;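 active = mean normalized replicate activity at least 40 and at least half of replicates scoring 40 or more; inconclusive = only one of the two criteria met; inactive = mean below 40 and under half of replicates reaching 40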;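 note: 0% = median of neutral control wells and 100% = median of positive control wells; inhibitors cause a drop in the FAM fluorescence signal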
Target sequence (Q92698 whole entry, looked up): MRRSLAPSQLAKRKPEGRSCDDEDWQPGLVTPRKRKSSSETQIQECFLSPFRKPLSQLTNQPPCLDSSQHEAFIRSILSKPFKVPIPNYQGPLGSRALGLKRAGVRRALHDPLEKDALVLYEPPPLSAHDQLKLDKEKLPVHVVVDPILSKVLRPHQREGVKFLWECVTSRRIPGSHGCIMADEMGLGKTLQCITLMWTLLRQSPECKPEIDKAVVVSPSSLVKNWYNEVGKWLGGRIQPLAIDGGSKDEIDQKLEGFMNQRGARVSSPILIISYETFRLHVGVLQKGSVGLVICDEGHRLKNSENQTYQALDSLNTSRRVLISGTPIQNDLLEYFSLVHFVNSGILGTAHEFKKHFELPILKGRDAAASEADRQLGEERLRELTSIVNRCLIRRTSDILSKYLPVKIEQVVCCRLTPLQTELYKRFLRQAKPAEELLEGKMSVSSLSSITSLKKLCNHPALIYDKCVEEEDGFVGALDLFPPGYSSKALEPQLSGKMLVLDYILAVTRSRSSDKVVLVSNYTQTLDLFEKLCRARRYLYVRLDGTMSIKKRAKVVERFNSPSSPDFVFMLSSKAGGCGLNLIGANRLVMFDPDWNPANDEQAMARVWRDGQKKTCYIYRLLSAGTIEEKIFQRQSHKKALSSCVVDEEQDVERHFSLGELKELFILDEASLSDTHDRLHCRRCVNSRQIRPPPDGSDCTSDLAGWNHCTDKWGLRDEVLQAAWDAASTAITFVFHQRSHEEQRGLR
SR-BI HDL uptake – inhibitors of mouse SR-BI mediated HDL lipid uptake; Q61009; ldlA[mSR-BI] CHO cells, DiI-HDL uptake fluorescence, 3 h; inhibition, % at 12.5 µM; 320,000 tested, 0.96% active;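 active = mean replicate inhibition of at least 70% and a set share of replicates each scoring 70 or more; inconclusive = meets just one of the two criteria; inactive = fails both criteria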;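 note: 0% = median of neutral control wells and 100% = median of positive control wells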
dFosB act – mouse delta FosB homodimer activation. P13346. purified delta FosB, TAMRA-CDK5 oligo fluorescence polarization; percent of positive-control signal above neutral wells. activation, % at 25 µM. 340,000 tested, 0.99% active;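 active = mean activation above about 17%, with every replicate also reaching it, limit read from the data, passing the limit was not always enough; inconclusive = only one of the two conditions met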
S100A4 MyoIIA – blocks human S100A4 binding to myosin IIA peptide. AID 652163. 360,000 tested, 0.14% active. P26447. inhibition, % at 10.7 µM. S100A4/TAMRA-MyoIIA peptide fluorescence polarization;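 active = mean inhibition of at least 70% across replicates, with every replicate also reaching that level; inconclusive = mean inhibition reaches 70% but some replicates fall short; inactive = mean inhibition below 70%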
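incubation = readout 5 min after mixing, signal stable up to 60 min | system = S100A4 monomer protein | buffer or medium = HEPES pH 7.2 with CaCl2, KCl, NaCl, DTT, Triton | benchmarks = neutral control DMSO, positive control TFP | also added = fluorescent myosin IIA peptide, 5 nM | compound dosing = one concentration per compound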
PvdQ acylase – blocks Pseudomonas aeruginosa PvdQ acylase activity; purified PvdQ acylase, fluorescence plate reader; inhibition, % at 10 µM; 340,000 tested, 0.063% active; in the data active = inhibition above about 30%, passing the limit was not always enough; inconclusive = no clear call, values can overlap the other calls;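 note: 0% = vehicle neutral wells and 100% = reference inhibitor wells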
SR-BI uptake up – activators of SR-BI mediated HDL lipid uptake | CHO ldlA[mSR-BI] cells, DiI-HDL uptake fluorescence, 3 h; 100 = double the neutral-control signal | activation, % at 12.5 µM | 320,000 tested, 0.096% active;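 active = mean replicate activation of at least 60% and every replicate at or above 60%; inconclusive = mean or all-replicate condition met, but not both; inactive = mean below 60% and not all replicates reaching 60%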;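 note: 0% = median plate neutral-control signal and 100% = twice that signal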
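Material – SR-BI-overexpressing, LDLR-lacking CHO cells · Medium – BSA-supplemented, HEPES-buffered Ham's F12, pH 7.4 · Doses – single concentration · Times – compound with DiI-HDL co-incubation, 3 h at 37 °C · Measured by – bottom-read fluorescence, 550/595 nm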
DiI quencher – DiI fluorescence quenching in cell-free counter-screen | AC50, µM (doses to about 35 µM), for inactives: top-dose activity change, negative = quenching | AID 540326 | shares compounds with SR-BI HDL uptake | cell-free DiI-HDL fluorescence quenching, 30 min | 470 tested, 20% active;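 active = quenching, a falling signal, with AC50 below a set limit tied to the top valid dose, actives reach about 32 µM in these data; inconclusive = no clear call, values can overlap the other calls; inactive = rising signal, and the rest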
Active calls of the source: *. In the library only some 1.6% were active in any assay of this set; here they are far more common.

Results for COc1cc([N+](=O)[O-])ccc1NC(=O)NCC1CCN(Cc2ccc(Cl)cc2)CC1 ?
RAD54 branch: -1; SR-BI HDL uptake: 83*; dFosB act: 8; S100A4 MyoIIA: -8; PvdQ acylase: -16; SR-BI uptake up: -83; DiI quencher: -5%

Results for CO[C@@H]1CN(C)C(=O)c2cc(NC(=O)NC(C)C)ccc2OC[C@@H](C)N(C(=O)CC2CC2)C[C@@H]1C ?
RAD54 branch: 3; S100A4 MyoIIA: -11

What do the screens show for `Cc1cc(C)cc(N2CN=C3SCC(=O)N3C2)c1`?
RAD54 branch: 3; SR-BI HDL uptake: inconclusive; dFosB act: -7; PvdQ acylase: -8; SR-BI uptake up: -71; DiI quencher: -3%

How did COc1cccc(C(=O)Nc2ccc3c(c2)OC[C@@H](C)N(C(C)=O)C[C@@H](C)[C@@H](OC)CN(C)C3=O)c1 do in these assays?
RAD54 branch: -9; S100A4 MyoIIA: 3

Results for COc1ccc(CNc2c(C(=O)O)cnc3c2cnn3C)cc1 ?
RAD54 branch: 2; SR-BI HDL uptake: -13; dFosB act: -4; S100A4 MyoIIA: -2; PvdQ acylase: 5; SR-BI uptake up: 13

How did CN(C(=O)COn1nnc2ccc(S(=O)(=O)N3CCOCC3)cc21)c1ccccc1 do in these assays?
RAD54 branch: -4; SR-BI HDL uptake: 8; dFosB act: -6; S100A4 MyoIIA: -2; PvdQ acylase: -15; SR-BI uptake up: -8; DiI quencher: -3%

Results for Cc1ccccc1C(=O)NC(=S)Nc1ccccc1N1CCCC1 ?
SR-BI HDL uptake: 42; dFosB act: -5; S100A4 MyoIIA: -2; PvdQ acylase: -2; SR-BI uptake up: -42

What do the screens show for `Cc1ccc(-n2nc(C)c3c(C(=O)OCC(=O)N(C)C4CCS(=O)(=O)C4)cc(-c4ccccc4)nc32)cc1` (stereo unspecified)?
SR-BI HDL uptake: inconclusive; dFosB act: -11; PvdQ acylase: 9; SR-BI uptake up: -70; DiI quencher: inconclusive

What do the screens show for `O=C(OCc1ccccc1)N1CCC2CC1c1cc(-c3ccc(F)cc3)ccc12` (stereo unspecified)?
RAD54 branch: -12; dFosB act: -4; S100A4 MyoIIA: -6; PvdQ acylase: -14; DiI quencher: -4%

How did COc1ccc(COC(=O)c2ccc(Br)c(S(=O)(=O)N3CCOCC3)c2)cc1F do in these assays?
RAD54 branch: 2; SR-BI HDL uptake: 74*; dFosB act: -5; S100A4 MyoIIA: -5; PvdQ acylase: -2; SR-BI uptake up: -74; DiI quencher: 2%

How did COc1cc2c(cc1OC)CN(C(=O)[C@H]1[C@@H]3C(=O)O[C@@H](c4ccccc4)[C@@H](c4ccccc4)N3[C@@H](c3ccc(O)cc3)[C@]13C(=O)Nc1ccccc13)CC2 do in these assays?
RAD54 branch: 7; S100A4 MyoIIA: 5

How did O=C(CCN1CCCCC1)N[C@H]1CC[C@H](CCNC(=O)c2cc(Cl)cc(Cl)c2)O[C@@H]1CO do in these assays?
RAD54 branch: 1; S100A4 MyoIIA: -23

What do the screens show for `O=C(C[C@H]1CC[C@@H]2[C@H](COC[C@@H](O)CN2Cc2ccccc2)O1)NCCc1ccccc1`?
RAD54 branch: -3; S100A4 MyoIIA: -3

How did CCOc1ccccc1NS(=O)(=O)c1cccc2nsnc12 do in these assays?
RAD54 branch: 13; SR-BI HDL uptake: -17; dFosB act: 4; PvdQ acylase: 8; SR-BI uptake up: 17

What do the screens show for `Cc1ccc(NS(=O)(=O)c2ccc(C(=O)NNC(=O)c3ccccc3O)cc2)cc1`?
SR-BI HDL uptake: 120*; dFosB act: -8; S100A4 MyoIIA: 1; PvdQ acylase: -4; SR-BI uptake up: -120; DiI quencher: 0.46µM*

What do the screens show for `CN(C)c1ccc(/C=C2\Oc3ccc(C#Cc4cccc(N)c4)cc3C2=O)cc1`?
RAD54 branch: -11; SR-BI HDL uptake: inconclusive; dFosB act: -71; PvdQ acylase: -10; SR-BI uptake up: -70; DiI quencher: -14%

What do the screens show for `C[C@H](NC(=O)C[C@@H]1C[C@H]2c3cc(NC(=O)CN(C)C)ccc3O[C@H]2[C@@H](CO)O1)c1ccccc1`?
RAD54 branch: -2; S100A4 MyoIIA: 10

Results for O=C(Nc1ncc(Cc2cccc(C(F)(F)F)c2)s1)c1ccc(-c2cccc([N+](=O)[O-])c2)o1 ?
RAD54 branch: 19; SR-BI HDL uptake: 51; dFosB act: 15; S100A4 MyoIIA: -5; PvdQ acylase: -6; SR-BI uptake up: -51; DiI quencher: -10%

Results for O=C(NCCn1cc(SCc2ccccc2)c2ccccc21)c1c(F)cccc1F ?
RAD54 branch: -3; SR-BI HDL uptake: inconclusive; dFosB act: -2; S100A4 MyoIIA: -1; PvdQ acylase: -6; SR-BI uptake up: -71; DiI quencher: -12%

Results for COc1cc(C2CC(=O)c3c([nH]c(C(=O)OCCOC(C)C)c3C)C2)cc(OC)c1OC (stereo unspecified) ?
RAD54 branch: -5; SR-BI HDL uptake: 82*; dFosB act: -2; S100A4 MyoIIA: -1; PvdQ acylase: 8; SR-BI uptake up: -82; DiI quencher: -2%

What do the screens show for `O=C(NC1CCCC1)[C@H]1[C@H](CO)[C@H]2Cn3c(ccc(-c4ccccc4)c3=O)[C@@H]1N2CCc1ccccc1`?
RAD54 branch: -2; S100A4 MyoIIA: -9

How did CC(C)CN(C(=O)COC(=O)C12CC3CC(CC(O)(C3)C1)C2)C1CCS(=O)(=O)C1 (stereo unspecified) do in these assays?
SR-BI HDL uptake: 9; dFosB act: -2; PvdQ acylase: 3; SR-BI uptake up: -9; DiI quencher: -6%

Results for Cn1c(CCN2CCN(c3ccccn3)CC2)nc2cc(NS(=O)(=O)c3ccc(Cl)cc3)ccc21 ?
RAD54 branch: -11; SR-BI HDL uptake: 73*; dFosB act: -16; S100A4 MyoIIA: 2; PvdQ acylase: -7; SR-BI uptake up: -73; DiI quencher: -2%

Results for CCCCn1nc2cc(C(=O)NC3CCCc4ccccc43)ccc2c1OCC (stereo unspecified) ?
RAD54 branch: 8; SR-BI HDL uptake: 80*; dFosB act: -1; S100A4 MyoIIA: 2; PvdQ acylase: -17; SR-BI uptake up: -80; DiI quencher: -3%

Results for O=C(CSc1nnc(NC(=O)c2ccco2)s1)Nc1ccccc1F ?
RAD54 branch: 0; SR-BI HDL uptake: -24; dFosB act: -1; S100A4 MyoIIA: 0; PvdQ acylase: -1; SR-BI uptake up: 24

How did Cc1csc(=O)n1CC(=O)OCc1nnc(-c2ccccc2)o1 do in these assays?
RAD54 branch: 2; SR-BI HDL uptake: -45; dFosB act: -5; S100A4 MyoIIA: 3; PvdQ acylase: -1; SR-BI uptake up: 45
